Assay [1] has as its target T1, Alpha-2A adrenergic receptor (Homo sapiens, UniProt P08913).
T1 sequence (P08913 whole entry): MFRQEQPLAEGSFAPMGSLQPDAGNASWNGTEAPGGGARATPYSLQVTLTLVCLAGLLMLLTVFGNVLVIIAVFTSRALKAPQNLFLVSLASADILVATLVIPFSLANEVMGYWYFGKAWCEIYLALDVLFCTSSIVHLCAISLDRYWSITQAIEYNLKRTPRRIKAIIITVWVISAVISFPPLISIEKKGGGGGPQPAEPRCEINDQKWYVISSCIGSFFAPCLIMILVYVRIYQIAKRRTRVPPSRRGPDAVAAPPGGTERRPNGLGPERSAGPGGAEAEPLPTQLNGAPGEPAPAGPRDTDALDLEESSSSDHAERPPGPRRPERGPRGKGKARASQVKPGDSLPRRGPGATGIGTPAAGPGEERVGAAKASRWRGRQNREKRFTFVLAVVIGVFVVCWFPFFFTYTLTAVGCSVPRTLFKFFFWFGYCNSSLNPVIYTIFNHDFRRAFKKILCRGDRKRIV
Description: Displacement of [3H]RX821002 from alpha2-adrenergic receptor in prefrontal cortex of human brain after 30 mins by liquid scintillation spectrometric analysis. The format is tissue-based. On the technique in general: In a radioligand displacement assay an active substance lowers the binding of a labelled ligand.

Assay [2] concerns the target T2, Alpha-2A adrenergic receptor (Homo sapiens) (UniProt P08913).
T2 sequence (whole entry): T1 sequence (P08913 whole entry)
Description: Antagonist activity at alpha2-adrenergic receptor in prefrontal cortex of human brain assessed as increase in UK14304 EC50 for [35S]GTPgammaS binding after 120 mins by liquid scintillation spectrometric analysis. The assay is classed as functional, tissue-based. The procedure, abridged: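 Same [35S]GTPγS membrane assay (120 min, 30 °C, 0.5 nM radioligand, Mg/Na/GDP buffer pH 7.4). UK14304 concentration–response curves (10^-13 to 10^-4 M) run with or without test compound at 10^-5 M. Shift in agonist EC50 taken as the measure of antagonism. Bound label counted by liquid scintillation.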
In general terms: GTPγS is a poorly hydrolysed GTP analogue; its binding reports G protein activation.

Assay [3] addresses T2, Alpha-2A adrenergic receptor (Homo sapiens). Nature of the assay: Antagonist activity at alpha2-adrenergic receptor in prefrontal cortex of human brain assessed as effect on [35S]GTPgammaS binding after 120 mins by liquid scintillation spectrometric analysis. The format is functional, tissue-based.

Molecules are shown by their SMILES. Active and inactive are the calls of the source. The calls are words filed in the database; no cut-off is given here.

As to `CC1CN/C(=N/c2ccc(N(C)C)cc2)N1` (centres undefined), the affinity in assay [1], expressed as Ki, was 3310 nM.
On the same count and under the same terms, for `N=C(NCCO)Nc1ccc2c(c1)CCCC2` the value was 1740 nM.
Regarding `CCOc1ccc(NC(=N)N)cc1`, the result in assay [2] and in assay [3] was Active. This compound also had a Ki in assay [1] of 141 nM.
As to `CCNc1ccc(NC(=N)NCCO)cc1`, in assay [1], the affinity, expressed as Ki, was 18600 nM.
With `N=C(Nc1ccccc1)Nc1ccc2c(c1)CCCC2`, the outcome in assay [2] and in assay [3] was Active. In assay [1], this compound had a Ki of 263 nM.
With `CN(C)c1ccc(/N=C2/NCC(c3ccco3)N2)cc1` (centres undefined), in assay [1], affinity was put at a Ki of 1320 nM.
As to `CCOc1ccc(/N=C(/N)NCc2ccco2)cc1`, the affinity in assay [1], expressed as Ki, was 1480 nM. Besides, in assay [3], the outcome was Active.
In turn, `CCNc1ccc(/N=C2/NCC(C)N2)cc1` (centres undefined) showed a Ki in assay [1] of 12300 nM.
The compound `CCCNC(=N)Nc1ccc(OCC)cc1` showed a Ki in assay [1] of 4270 nM. Also, in assay [3], the outcome was Active.
On the same counts, the results for `N=C(NCc1ccco1)Nc1ccc2c(c1)CCCC2` are 513 nM and “Active”.
Take `CC1CN/C(=N/c2ccc3c(c2)OCO3)N1` (centres undefined): affinity in assay [1] was put at a Ki of 2340 nM.
Compound `CCOc1ccc(/N=C2/NCC(c3ccco3)N2)cc1` (centres undefined) had a Ki in assay [1] of 2630 nM. This Ki and that of the compound before are within 1.5-fold of each other.
For `CN(C)c1ccc(NC(=N)Nc2ccccc2)cc1`, the result in assay [2] and in assay [3] was Active. The same compound showed a Ki in assay [1] of 389 nM.
For the compound `CN(C)c1ccc(/N=C(/N)NCc2ccco2)cc1`, the outcome in assay [2] and in assay [3] was Active. The compound also showed a Ki in assay [1] of 214 nM.
Regarding `c1coc(C2CN/C(=N/c3ccc4c(c3)CCCC4)N2)c1` (centres undefined), the affinity in assay [1], expressed as Ki, was 692 nM. Moreover, the outcome in assay [3] was Active.
`CCNc1ccc(/N=C(/N)NCc2ccco2)cc1`: the affinity in assay [1] corresponds to a Ki of 1070 nM. Moreover, the outcome in assay [3] was Active.
As for `N=C(Nc1ccccc1)Nc1ccc2c(c1)OCO2`, the affinity in assay [1] corresponds to a Ki of 4370 nM.
`CC1CN/C(=N/c2ccc3c(c2)CCCC3)N1` (centres undefined) gave a Ki in assay [1] of 1000 nM. Moreover, the outcome in assay [3] was Active.
`CCCNC(=N)Nc1ccc2c(c1)CCCC2` showed a Ki in assay [1] of 676 nM. The outcome in assay [3] was Active.
Consider `CCOc1ccc(/N=C2/NCC(C)N2)cc1` (centres undefined), for which the Ki in assay [1] was 14100 nM. This counts as double-digit micromolar.
`CN(C)c1ccc(NC(=N)NCCO)cc1` showed an inhibition constant Ki in assay [1] of 1860 nM. In assay [3], the outcome was Active.
On to `N=C(NCCO)Nc1ccc2c(c1)OCO2`, for which, in assay [1], the Ki is 11700 nM. The outcome in assay [3] was Active.
Compound `CCNc1ccc(NC(=N)Nc2ccccc2)cc1` showed a Ki in assay [1] of 4900 nM. In other words, the single-digit micromolar range.
`CCOc1ccc(NC(=N)NCCO)cc1` had a Ki in assay [1] of 19100 nM.
The same measure, in the same setting: with `CCCNC(=N)Nc1ccc(NCC)cc1` the figure was 8320 nM; with `c1coc(C2CN/C(=N/c3ccc4c(c3)OCO4)N2)c1` (centres undefined), 1700 nM; with `COC1(C2=NCCN2)COc2ccccc2O1` (centres undefined), 1.91 nM.
`CCOc1ccc(N=C2NCCN2)cc1`: the outcome in assay [2] and in assay [3] was Active. The affinity in assay [1] corresponds to a Ki of 79.4 nM.
The compound `CCNc1ccc(/N=C2/NCC(c3ccco3)N2)cc1` (centres undefined) had an inhibition constant (Ki) in assay [1] of 2190 nM.
As for `N=C(NCc1ccco1)Nc1ccc2c(c1)OCO2`, affinity in assay [1] was put at a Ki of 1510 nM. Besides, in assay [3], the result was Active.
Compound `CCCNC(=N)Nc1ccc2c(c1)OCO2` gave a Ki in assay [1] of 15100 nM. That is a double-digit micromolar value.
On to `CCCNC(=N)Nc1ccc(N(C)C)cc1`, for which, in assay [1], the affinity corresponds to a Ki of 1120 nM. Also, the outcome in assay [3] was Active.
In the case of `CCOc1ccc(NC(=N)Nc2ccccc2)cc1`, affinity in assay [1] was put at a Ki of 2240 nM.

By Ki is commonly meant a dissociation constant, usually derived from enzyme kinetics or from competition with a known ligand. A lower Ki goes with a stronger hold on the target.

Source of the values: ChEMBL document CHEMBL3286260, “Guanidine-based α2-adrenoceptor ligands: Towards selective antagonist activity” (Eur J Med Chem, 2014).
